Active and inactive are the calls of the source. The rule behind the calls is not given here.
Experiments:
[1] = biological target: Orotidine 5'-phosphate decarboxylase (Methanobacterium thermoautotrophicum, UniProt O26232); experiment: Irreversible inhibition of Methanobacterium thermoautotrophicum 5'-monophosphate decarboxylase
[2] = biological target: Orotidine 5'-phosphate decarboxylase (Methanobacterium thermoautotrophicum) (UniProt O26232); experiment: Covalent binding affinity to Methanobacterium thermoautotrophicum 5'-monophosphate decarboxylase by mass spectroscopy analysis; conditions: Methanothermobacter thermautotrophicus
Orotidine 5'-phosphate decarboxylase (Methanobacterium thermoautotrophicum), sequence (O26232 whole entry, looked up): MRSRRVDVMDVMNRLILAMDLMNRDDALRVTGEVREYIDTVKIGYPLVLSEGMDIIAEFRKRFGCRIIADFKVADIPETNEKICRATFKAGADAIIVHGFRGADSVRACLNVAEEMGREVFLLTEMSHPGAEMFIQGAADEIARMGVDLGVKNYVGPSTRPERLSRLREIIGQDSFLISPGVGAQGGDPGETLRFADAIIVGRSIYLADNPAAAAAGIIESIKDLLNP
Procedure, shortened: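 Mt ODCase incubated overnight at room temperature with inhibitor (25 mM, in the dark; or 388 mM with 200 μM enzyme) in 50 mM Tris pH 7.5, 20 mM DTT, 40 mM NaCl. Enzyme mass measured by mass spectrometry against an inhibitor-free control; covalent adduct taken from a mass increase over native enzyme.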

[3] = tested on: Plasmodium falciparum; experiment: Antimalarial activity against Plasmodium falciparum 3D7; type: functional, organism-based
[4] = Cytotoxicity against human OCI-AML1 cells; type: functional, cell-based
[5] = tested on: CHO; experiment: Cytotoxicity against CHO cells; type: cell-based; conditions: Cricetulus griseus

Orotidine 5'-phosphate decarboxylase, sequence (O26232 whole entry): as the sequence (O26232 whole entry, looked up) above

Ki [1]	IC50 [3]	SMILES	Activity [2]	IC50 [4]	IC50 [5]
1200 µM	–	[N-]=[N+]=Nc1cc(=O)[nH]c(=O)n1[C@@H]1O[C@H](COP(=O)(O)O)[C@@H](O)[C@H]1F	Active	–	–
–	> 2000 µM	NC(=O)c1cc(=O)[nH]c(=O)n1[C@@H]1O[C@H](CO)[C@@H](O)[C@H]1F	–	> 50 µM	> 1000 µM

The remaining lines, values behind:

SMILES	Ki [1]	IC50 [3]	Activity [2]	IC50 [4]	IC50 [5]
O=c1cc(I)n([C@@H]2O[C@H](CO)[C@@H](O)[C@H]2F)c(=O)[nH]1	–	> 6000 µM	–	> 50 µM	1360 µM
N#Cc1cn([C@@H]2O[C@H](CO)[C@@H](O)[C@H]2F)c(=O)[nH]c1=O	–	1090 µM	–	> 50 µM	> 1000 µM
[N-]=[N+]=Nc1cc(=O)[nH]c(=O)n1[C@@H]1O[C@H](CO)[C@@H](O)[C@H]1F	–	> 1000 µM	–	> 50 µM	> 2000 µM
O=c1cc(I)n([C@@H]2O[C@H](CP(=O)(O)O)[C@@H](O)[C@H]2F)c(=O)[nH]1	–	–	Active	–	–
N#Cc1cc(=O)[nH]c(=O)n1[C@@H]1O[C@H](CO)[C@@H](O)[C@H]1F	–	> 1000 µM	–	> 50 µM	> 600 µM

From ChEMBL document CHEMBL1765012, “Novel interactions of fluorinated nucleotide derivatives targeting orotidine 5'-monophosphate decarboxylase” (J Med Chem, 2011)
